# Test results as given in ChEMBL document CHEMBL5712094, “The Gridlock transcriptional repressor impedes vertebrate heart regeneration by restricting expression of lysine methyltransferase” (2020).
# Calls of active or inactive are those of the source. No cut-off for these calls is given here.
# What was measured:
# Cardiac Muscle Cell [1] = assay: In vivo inhibition of Smyd2 KMT activity in grl5nt-/- mutant Zebrafish assessed as decrease in p-STAT3 level cardiomyocyte at 5 uM by immunostaining analysis; assay type: functional, cell-based; details: Danio rerio
# In short: (§1)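 grl5nt−/− zebrafish underwent ventricular resection and were bath-treated in aquarium water from 6 to 7 dpa, with 0.5‰ DMSO as vehicle. Cryosections at 7 dpa were double-immunostained for P-Stat3 and Mef2. CMs with nuclear or perinuclear cytosolic P-Stat3 were counted in the injury border zone. n=4-6 fish; mean±s.e.m.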
# [2] = molecular target: N-lysine methyltransferase SMYD2 (Homo sapiens) (UniProt Q9NRG4); assay: Inhibition of Smyd2 KMT activity in human HEK 293T cells co-transfected with Flag-STAT3 and HA-Smyd2b assessed as decrease in Stat3 methylation at 5 to 2.5 uM for 28 hrs by Co-IP assay; assay type: cell-based; details: dose 5-2.5 µM
# Sequence of N-lysine methyltransferase SMYD2 (Homo sapiens) (Q9NRG4 whole entry): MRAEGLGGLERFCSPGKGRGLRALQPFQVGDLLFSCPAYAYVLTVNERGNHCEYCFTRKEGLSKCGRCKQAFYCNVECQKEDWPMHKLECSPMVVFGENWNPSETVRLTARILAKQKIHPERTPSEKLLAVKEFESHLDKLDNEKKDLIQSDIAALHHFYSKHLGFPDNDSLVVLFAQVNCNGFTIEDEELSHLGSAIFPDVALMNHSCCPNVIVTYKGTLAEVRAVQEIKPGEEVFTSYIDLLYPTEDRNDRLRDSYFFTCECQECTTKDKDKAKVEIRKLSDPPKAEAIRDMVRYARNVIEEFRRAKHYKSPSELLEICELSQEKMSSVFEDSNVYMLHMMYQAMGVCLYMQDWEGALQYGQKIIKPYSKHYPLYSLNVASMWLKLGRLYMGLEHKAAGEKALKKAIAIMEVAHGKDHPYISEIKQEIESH
# In short: (§2)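 HEK 293T cells were co-transfected with Flag-Stat3 and HA-Smyd2b. Compound was added at 15 or 25 µM for 6 h, or at 2.5 or 5 µM for 28 h, before harvest at 48 h post-transfection. Lysates were made in denaturing buffer with 1% SDS at 100°C for 20 min, then diluted to 0.1% SDS. Stat3 was immunoprecipitated with anti-Flag beads for 4 h. Blots were probed for methyl-lysine and P-Stat3, normalized to Flag-Stat3. n=3.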
# [3] = molecular target: N-lysine methyltransferase SMYD2 (Homo sapiens) (UniProt Q9NRG4); assay: Inhibition of Smyd2 KMT activity in human HEK 293T cells co-transfected with Flag-STAT3 and HA-Smyd2b assessed as decrease in Stat3 phosphorylation at 5 to 2.5 uM for 28 hrs by Co-IP assay; assay type: cell-based; details: dose 5-2.5 µM; in short: as §2
# [4] = In vivo inhibition of Smyd2 KMT activity in Zebrafish assessed as decrease in cardiomyocyte proliferation at 5 uM by immunostaining analysis relative to control; assay type: functional; details: Danio rerio, Cardiac muscle cell
# In short: (§3)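 Adult zebrafish (WT siblings or grl5nt−/− mutants) underwent ventricular apex resection. Bath treatment in aquarium water ran from 6 to 7 dpa, with 0.5‰ DMSO as the vehicle control. Hearts were fixed at 7 dpa in 4% PFA and cut as 10 µm cryosections. Sections were given antigen retrieval at 98°C for 20 min, then stained for PCNA and Mef2. For each heart, 4-6 sections with the largest injury were imaged with a 10× objective. PCNA+Mef2+/Mef2+ cells were counted in a fixed region around the injury, and the section values were averaged per heart. n=5-11 fish.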
# Cardiac Muscle Cell [5] = assay: In vivo inhibition of Smyd2 KMT activity in grl5nt-/- mutant Zebrafish assessed as decrease in cardiomyocyte proliferation at 5 uM by immunostaining analysis; assay type: functional, cell-based; details: Danio rerio; in short: as §3
# [6] = molecular target: N-lysine methyltransferase SMYD2 (Homo sapiens) (UniProt Q9NRG4); assay: Inhibition of Smyd2 KMT activity in human HEK 293T cells co-transfected with Flag-STAT3 and HA-Smyd2b assessed as decrease in Stat3 phosphorylation at 15 to 25 uM for 6 hrs by Co-IP assay; assay type: cell-based; details: dose 15-25 µM; in short: as §2
# [7] = molecular target: N-lysine methyltransferase SMYD2 (Homo sapiens) (UniProt Q9NRG4); assay: Inhibition of Smyd2 KMT activity in human HEK 293T cells co-transfected with Flag-STAT3 and HA-Smyd2b assessed as decrease in Stat3 methylation at 15 to 25 uM for 6 hrs by Co-IP assay; assay type: cell-based; details: dose 15-25 µM; in short: as §2
# [8] = In vivo inhibition of Smyd2 KMT activity in Zebrafish assessed as decrease in cardiomyocyte proliferation at 10 uM by immunostaining analysis relative to control; assay type: functional; details: Danio rerio, Cardiac muscle cell; in short: as §3
# Cardiac Muscle Cell [9] = assay: In vivo inhibition of Smyd2 KMT activity in grl5nt-/- mutant Zebrafish assessed as decrease in cardiomyocyte proliferation at 10 uM by immunostaining analysis; assay type: functional, cell-based; details: Danio rerio; in short: as §3
# Cardiac Muscle Cell [10] = assay: In vivo inhibition of Smyd2 KMT activity in grl5nt-/- mutant Zebrafish assessed as decrease in p-STAT3 level cardiomyocyte at 10 uM by immunostaining analysis; assay type: functional, cell-based; details: Danio rerio; in short: as §1
inhibition [2],inhibition [3],inhibition [6],inhibition [7],Compound,inhibition (Cardiac Muscle Cell [1]),inhibition in vivo at 5 µM [4],inhibition (Cardiac Muscle Cell [5]),inhibition in vivo at 10 µM [8],inhibition (Cardiac Muscle Cell [9]),inhibition (Cardiac Muscle Cell [10])
Active,Active,,,Cc1cn(CCN2CCN(c3ccccc3-c3cc(C#N)cc(C(=O)NCCCN4CCCC4)c3)CC2)c2ccccc12,Active,25%,Active,,,
,,Active,Active,O=C1COc2c(CCNCCN(C(=O)CCNCCc3ccc(Cl)c(Cl)c3)C3CCCCC3)ccc(O)c2N1,,,,34%,Active,Active
